Laboratory results reported in ChEMBL document CHEMBL4699407, “Isoquinoline thiosemicarbazone displays potent anticancer activity with in vivo efficacy against aggressive leukemias” (RSC Med Chem, 2020).
Activity calls are given as the source filed them. The calls are words filed in the database; no cut-off is given here.

Legend:
MIA PaCa-2 [1] = experiment: Induction of DNA damage in human MIA PaCa-2 cells assessed as decrease in GTP level at 25 nM in presence of Cu2+ incubated for 48 hrs by LC-MS/MS analysis; type: functional, cell-based
In short: (§1)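 MIAPACA2 cells were given 25 nM compound plus 20 μM Cu(II) for 48 h in glucose-free DMEM with 10% dialyzed FBS and 11 mM [U-13C6]glucose. Nucleotide pools were quantified by LC-MS/MS with multiple reaction monitoring. Mean ± SD, n = 3, two-way ANOVA with Bonferroni correction.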

MIA PaCa-2 [2] = experiment: Induction of apoptosis in human MIA PaCa-2 cells assessed as increase in caspase 3 cleavage at 10 nM in presence of Cu2+ incubated for 48 hrs by immunoblot assay; type: functional, cell-based
In short: (§2)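 Treated with 10 nM compound plus 20 μM Cu(II). Lysed in RIPA buffer with protease and phosphatase inhibitors, then sonicated and centrifuged at 20 000g, 4 °C. Protein measured by micro BCA, and equal amounts run on bis-tris gels. Primary antibodies in 5% BSA/TBST; HRP-linked anti-rabbit or anti-mouse secondaries at 1:2500. Chemiluminescent detection on film; representative blot.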

MIA PaCa-2 [3] = experiment: Induction of ROS generation in human MIA PaCa-2 cells at 25 nM in presence of Cu2+ incubated for 24 hrs by CM-H2DCFDA staining based flow cytometry analysis; type: functional, cell-based
In short: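 Treated with 25 nM compound ± 20 μM Cu(II) for 24 h. Cells loaded with 5 μM CM-H2DCFDA for 30 min, spun at 450g for 4 min, and returned to medium containing compound and/or Cu(II) for 30 min. Then spun, resuspended in PBS and read by flow cytometry as mean fluorescence intensity. Mean ± SD, n = 2, Student t-test.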

MIA PaCa-2 [4] = experiment: Induction of DNA damage in human MIA PaCa-2 cells assessed as decrease in TTP level at 25 nM in presence of Cu2+ incubated for 48 hrs by LC-MS/MS analysis; type: functional, cell-based; in short: as §1
MIA PaCa-2 [5] = experiment: Induction of DNA damage in human MIA PaCa-2 cells assessed as increase in CHEK1 phosphorylation at 10 nM in presence of Cu2+ incubated for 48 hrs by immunoblot assay; type: functional, cell-based; in short: as §2
MIA PaCa-2 [6] = experiment: Induction of DNA damage in human MIA PaCa-2 cells assessed as increase in pH2A.X phosphorylation at 10 nM in presence of Cu2+ incubated for 48 hrs by immunoblot assay; type: functional, cell-based; in short: as §2
MIA PaCa-2 [7] = experiment: Induction of apoptosis in human MIA PaCa-2 cells assessed as increase in early apoptotic cells at 25 nM in presence of Cu2+ and ATRi incubated for 72 hrs by annexin V and propidium iodide staining based flow cytometry analysis relative to control; type: functional
In short: (§3)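 Cells given 25 nM compound with or without 20 μM Cu(II) and/or the ATR inhibitor VE-822 at 250 nM for 72 h. Stained with annexin V-FITC and propidium iodide, then analysed on a five-laser flow cytometer to score viable, early apoptotic, late apoptotic and necrotic fractions against vehicle.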

MIA PaCa-2 [8] = experiment: Induction of DNA damage in human MIA PaCa-2 cells assessed as increase in CHEK2 phosphorylation at 10 nM in presence of Cu2+ incubated for 48 hrs by immunoblot assay; type: functional, cell-based; in short: as §2
NCI-H1963 = experiment: Cytotoxicity against human NCI-H1963 cells assessed as reduction in cell viability in presence of Cu2+ incubated for 72 hrs by cell titer-glo luminescent cell viability assay; type: functional, cell-based; conditions: NCI-H1963, 72 h
In short: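 Cells were grown in DMEM or RPMI with 10% FBS, without antibiotics, at 37 °C, 20% O2, 5% CO2. Adherent lines were seeded at 500 cells/well. Serially diluted compound was given with 20 μM Cu(II) (CuCl2) for 72 h; leukemia models received pre-formed 1:1 copper complex. ATP was read by CellTiter-Glo luminescence. IC50 is relative to DMSO-treated cells.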

MIA PaCa-2 [9] = experiment: Induction of apoptosis in human MIA PaCa-2 cells assessed as decrease in viable cells at 25 nM incubated for 72 hrs by annexin V and propidium iodide staining based flow cytometry analysis relative to control; type: functional; in short: as §3
MIA PaCa-2 [10] = experiment: Induction of DNA damage in human MIA PaCa-2 cells assessed as decrease in ATP level at 25 nM in presence of Cu2+ incubated for 48 hrs by LC-MS/MS analysis; type: functional, cell-based; in short: as §1

`CN(C)C(=S)NN=Cc1nccc2cc(F)ccc12` was tested, and the Activity (MIA PaCa-2 [1]) was “inactive”, the Activity (MIA PaCa-2 [2]) was “Active” and the Activity (MIA PaCa-2 [3]) was “Active”. The Activity (MIA PaCa-2 [4]) was “inactive”, the Activity (MIA PaCa-2 [5]) was “Active” and the Activity (MIA PaCa-2 [6]) was “Active”. The Activity (MIA PaCa-2 [7]) was 24.8%, the Activity (MIA PaCa-2 [8]) was “Active” and the IC50 (NCI-H1963) was 1 nM. The Activity (MIA PaCa-2 [9]) was 94.9% and the Activity (MIA PaCa-2 [10]) was “inactive”.
